Shown are actives, neighbours in structure and some others; about 2.8% of the full set was active somewhere.
EBI2 antag – EBI2 receptor antagonists, beta-arrestin recruitment, primary screen, cell-based, luminescence, 7a,25-OHC stimulation, uHTS; G-protein coupled receptor 183 (Homo sapiens), P32249; 7a,25-OHC stimulated; inhibition, % at 5 µM; 360,000 tested, 0.81% active; AID 651636, 2012; in the data active = inhibition above about 38%;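 also: enzyme fragment complementation signal reports receptor beta-arrestin coupling in cells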
HTR2A ag – mouse Htr2a agonists via beta-arrestin recruitment, primary screen, cell-based, luminescence; CHO-K1 mHTR2A beta-arrestin complementation; percent of 30 µM serotonin response; activation, % at 7.6 µM; 360,000 tested, 0.66% active;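 active = activation above a run cutoff, the mean activation of all tested compounds plus 3 SD, cut at about 14% in these data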
MC4R antagonist – MC4R antagonists of cAMP signaling, primary screen, cell-based, TR-FRET, antagonist arm of biased-ligand search; 360,000 tested, 0.48% active; AID 540295, 2011; inhibition, % at 6.5 µM; MC4R-expressing cells, MTII-stimulated cAMP, LANCE TR-FRET;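 active = inhibition above its plate's cutoff, the mean of tested wells on that plate plus 3 SD, cut at about 29% in these data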
Target sequence (P32245 whole entry, looked up): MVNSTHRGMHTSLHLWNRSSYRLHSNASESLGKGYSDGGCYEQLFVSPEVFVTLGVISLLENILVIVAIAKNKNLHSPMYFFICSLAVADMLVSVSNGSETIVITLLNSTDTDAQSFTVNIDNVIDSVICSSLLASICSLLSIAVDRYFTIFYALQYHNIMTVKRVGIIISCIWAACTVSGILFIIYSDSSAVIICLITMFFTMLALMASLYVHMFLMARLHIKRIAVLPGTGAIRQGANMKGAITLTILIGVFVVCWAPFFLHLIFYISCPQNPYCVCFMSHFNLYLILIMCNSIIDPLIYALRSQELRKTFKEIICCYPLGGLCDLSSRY
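material = U2OS cells stably expressing human melanocortin 4 receptor (MC4R) | also added = Melanotan II challenge | dosing = single nominal compound dose of 6.5 µM | detection = TR-FRET with Eu-cAMP and labeled anti-cAMP, 671 nm | replication = singlicate | timing = compound 30 min, challenge 1 h, detection 1 h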
MC4R ag barr – MC4R agonists recruiting beta-arrestin, primary screen, cell-based, luminescence, agonist arm of biased-ligand search; Melanocortin receptor 4 (Homo sapiens), P32245; U2OS MC4R beta-arrestin complementation; percent of melanotan II response, DMSO zero; activation, % at 8.9 µM; 360,000 tested, 0.98% active;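 active = activation above a per-plate cutoff, the mean activation of sample wells on that plate plus 3 SD, cut at about 8% in these data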
Numbers stand for hits; n = inactive; x = not tested or not shown.

SMILES	EBI2 antag	HTR2A ag	MC4R antagonist	MC4R ag barr
COc1ccc(Cc2nc3ccc(C(=O)N4CCC[C@H]4CO)cc3o2)cc1	n	n	n	n
COc1ccc(S(=O)(=O)N2CCOCC2)cc1NC(=O)C1CC(=O)N(c2ccc3c(c2)OCCO3)C1 (stereo not given)	n	n	n	n
CC(=O)Nc1ccc(NC(=O)CN2CCN(c3cccc(C(F)(F)F)c3)CC2)cc1	n	n	n	n
Brc1ccc(/C=N/Nc2ccc3ccccc3n2)cc1	n	n	n	11
COc1ccccc1-c1nc(S(=O)(=O)c2ccccc2)c(N2CCCCC2)o1	n	n	32	n
C[n+]1cccc(NC(=O)c2ccccc2)c1	n	n	x	x
O=C(Cc1c(Cl)cccc1Cl)NCCc1ccc(Cl)cc1	n	n	n	9.3
CC1CN(CC(=O)NCc2ccc(F)cc2)CC(C)O1 (stereo not given)	n	n	n	n
CCc1nc2ccc(C(=O)NCCN3CCNC3=O)cn2c1N(CC)CCOC	n	n	n	n
O=C(Cc1cccc2ccccc12)N/N=C/c1ccc(F)cc1	n	n	n	15
C=CCn1c(SCC(=O)Nc2ccc3c(c2)OCO3)nnc1-c1ccccc1	n	n	n	n
CC(C)c1cc(C(=O)N2CCCC(Nc3ccc(F)c(F)c3)C2)nc(N)n1 (stereo not given)	n	n	n	n
COc1ccc(C(=O)OCC(=O)Nc2ccc(Cl)cn2)cc1	n	n	n	8.8
CC(C)(C)OC(=O)NCCc1onc(-c2cccc([N+](=O)[O-])c2)c1C(=O)O	n	n	n	n
CC(=O)OCn1ncc(N2CCOCC2)c(Br)c1=O	n	n	n	n
Cc1ccc(C)c(N(C)C(=O)c2cc3c(=O)[nH]c4ccc(C)cc4c3s2)c1	n	n	n	9.1
C=CCn1c(SCC(=O)Nc2ccc(-c3nc4ccc(C)cc4s3)cc2)nnc1-c1ccccc1	n	n	n	38.4
CC12CC3(C)CC(C)(C1)CC(C(=O)NC(=S)N1CCOCC1)(C2)C3	n	n	n	8.7
CC1(C(=O)NCc2ccccc2)CSCC(=O)N1Cc1cccc(F)c1 (stereo not given)	n	n	x	x
O=C(C1=C[C@@H](c2csc3ccccc23)C[C@@H](OCCCCO)O1)N1CCN(Cc2ccc3c(c2)OCO3)CC1	n	35	n	n
CC(=O)Nc1ccc(-c2nnc(SCC(=O)Nc3ccc4c(c3)oc3ccccc34)n2C)cc1	n	n	n	n
CC(C)(C)OC(=O)N1CCC(NC(=O)c2[nH]cnc2C(=O)Nc2ccccc2F)CC1	n	n	n	8.3
CC(C)(C)OC(=O)N1CCC(NC(=O)c2[nH]cnc2C(=O)Nc2ccccc2)CC1	n	n	n	8.5
O=C(CCCN1C(=O)/C(=C\c2cccs2)SC1=S)Nc1ccccc1O	n	n	n	8.9
O=C(Nc1c(C(=O)N2CCOCC2)cnn1-c1ccccc1)c1ccc(F)cc1	n	15	n	n
SMILES	EBI2 antag	HTR2A ag	MC4R antagonist	MC4R ag barr
O=C(OCn1ncc(Cl)c(Cl)c1=O)c1cccc(C(F)(F)F)c1	52	n	n	n
COc1cccc(OC)c1C(=O)Oc1ccc2c(c1)O/C(=C\c1ccncc1)C2=O	n	n	n	8.6
NC(N)=NN=C(c1ccc(F)cc1)c1ccc(C(F)(F)F)cc1	n	n	n	n
CCOc1ccc(NC(=S)N(Cc2ccc(N(C)C)cc2)Cc2ccco2)cc1	44	n	n	n
COc1cc2c(cc1OC)C(c1ccc(-c3cc(Cl)ccc3Cl)o1)=NCC2	61.7	n	n	n
Cc1cccc(C(=O)OC(C)CN2C(C)CCCC2C)c1 (stereo not given)	n	n	n	n
CN=c1scc(-c2ccccc2F)n1/N=C/c1ccc(O)c(O)c1O	n	n	n	n
O=C(COC(=O)c1ccccc1)Nc1ccc(Cl)cn1	n	n	n	n
O=C(Cc1cccnc1)N[C@@H]1CC[C@H](CCn2cc(Cc3ccccc3)nn2)O[C@@H]1CO	n	n	x	x
O=C(CCN1C(=O)/C(=C/c2ccccc2)SC1=S)NCCc1ccc(O)cc1	n	n	n	9.3
CCN(CC)c1ccc2c(Cl)c(Br)c(=O)oc2c1	53.6	n	n	n
CCOc1ccc(/C=C2\SC(N3CCc4ccccc4C3)=NC2=O)cc1	65.1	n	n	n

Bioassay records from PubChem.
